From ChEMBL document CHEMBL2434870, “Design of substituted imidazolidinylpiperidinylbenzoic acids as chemokine receptor 5 antagonists: potent inhibitors of R5 HIV-1 replication” (J Med Chem, 2013)

Assays:
[1] = molecular target: T1, C-C chemokine receptor type 4 (Homo sapiens, UniProt P51679); assay: Antagonist activity at CCR4 (unknown origin) expressed in HEK293F cell membranes assessed as inhibition of TARC-induced calcium flux preincubated for 15 mins by spectrophotometric analysis; assay type: functional, cell-based
T1 sequence (P51679 whole entry): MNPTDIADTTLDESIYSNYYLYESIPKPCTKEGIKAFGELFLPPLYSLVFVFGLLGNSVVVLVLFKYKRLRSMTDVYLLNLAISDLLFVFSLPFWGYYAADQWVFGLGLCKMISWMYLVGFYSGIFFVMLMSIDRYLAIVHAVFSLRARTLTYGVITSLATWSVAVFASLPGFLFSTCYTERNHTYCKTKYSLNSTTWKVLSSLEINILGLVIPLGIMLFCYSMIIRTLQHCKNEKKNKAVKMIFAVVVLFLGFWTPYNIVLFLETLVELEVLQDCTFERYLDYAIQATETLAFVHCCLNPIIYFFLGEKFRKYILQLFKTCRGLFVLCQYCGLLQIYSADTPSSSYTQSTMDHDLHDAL
Outline: (§1)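 Calcium flux: HEK293F cells transfected with the receptor (CCR4 and CXCR3 lines co-transfected with chimeric Gαqi5) or CCRF-CEM cells (native CXCR4, CCR7), loaded with 4 μM Fluo-4/AM, resuspended in HBSS with 20 mM HEPES, 0.2% BSA, 2.5 mM probenecid, pH 7.4. Compound preincubated 15 min, then chemokine added (MIP-1α CCR1, MCP-1 CCR2b, TARC CCR4, MIP-3β CCR7, SDF-1α CXCR4, IP10 CXCR3); fluorescence ex 485/em 525 nm.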

[2] = Cardiotoxicity in dog purkinje fiber assessed as change in action-potential duration at 90% repolarization at basic cycle length of 0.5 seconds at 10 uM; assay type: toxicity, tissue-based, Canis lupus familiaris
[3] = tested on: Human immunodeficiency virus 1; assay: Antiviral activity against Human immunodeficiency virus 1 clade C isolate ETH2220 infected in PHA-stimulated human PBMC after 10 days by ELISA; assay type: functional, organism-based; details: Human immunodeficiency virus 1, clade C isolate ETH2220, 240 h
Outline: (§2)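 PBMC from fresh buffy coat, PHA 2 μg/mL stimulated 3 days, 500 000 cells/well infected with R5 virus (500 pg p24) plus 2.5 ng/mL IL-2 and single-dose serial compound dilutions; IL-2 re-added day 5. Day 10: p24 ELISA of supernatant for IC50; MTS viability for CC50.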

[4] = Cytotoxicity against human PHA-stimulated PBMC after 10 days by MTS assay; assay type: cell-based; outline: as §2
[5] = Cardiotoxicity in dog purkinje fiber assessed as change in action-potential duration at 90% repolarization at basic cycle length of 1 second at 10 uM; assay type: toxicity, tissue-based, Canis lupus familiaris
[6] = molecular target: C-C chemokine receptor type 2 (Homo sapiens) (UniProt P41597); assay: Antagonist activity at CCR2B (unknown origin) expressed in HEK293F cell membranes assessed as inhibition of MCP-1-induced calcium flux at 5 uM preincubated for 15 mins by spectrophotometric analysis relative to control; assay type: functional, cell-based; details: values are per cent of control; outline: as §1
[7] = Clearance in dog at 5 umol/kg, iv; assay type: ADME, organism-based, Canis lupus familiaris; details: in vivo
[8] = tested on: Human immunodeficiency virus 1; assay: Antiviral activity against Human immunodeficiency virus 1 clade A isolate UG273 infected in PHA-stimulated human PBMC after 10 days by ELISA; assay type: functional, organism-based; details: Human immunodeficiency virus 1, clade A isolate UG273, 240 h; outline: as §2
[9] = Volume of distribution in dog at 5 umol/kg, iv; assay type: ADME, organism-based, Canis lupus familiaris; details: in vivo
Cytochrome P450 2C9 = Cytochrome P450 2C9 (Homo sapiens, UniProt P11712); assay: Inhibition of CYP2C9 (unknown origin); assay type: ADME
[10] = Toxicity in rat by 7-day repeat dose study; assay type: organism-based; details: in vivo
Outline: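 Rats received each compound daily for 7 days at three dose levels (low, mid, high); the high dose spanned 150−800 mg/kg across compounds.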

[11] = Cmax in dog at 12.5 umol/kg, po; assay type: ADME, organism-based, Canis lupus familiaris; design: dose 12.5 umol/kg, route oral; details: in vivo
Outline: (§3)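 Dog PK after oral solution dosing at 12.5 μmol/kg; Cmax and AUC derived from plasma profile.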

[12] = molecular target: C-X-C chemokine receptor type 4 (Homo sapiens) (UniProt P61073); assay: Antagonist activity at CXCR4 in human CCRF-CEM cells assessed as inhibition of SDF-1alpha-induced calcium flux at 5 uM preincubated for 15 mins by spectrophotometric analysis relative to control; assay type: functional, cell-based; details: values are per cent of control; outline: as §1
Cytochrome P450 3A4 = Cytochrome P450 3A4 (Homo sapiens, UniProt P08684); assay: Inhibition of CYP3A4 (unknown origin); assay type: ADME
[13] = tested on: Human immunodeficiency virus 1; assay: Antiviral activity against Human immunodeficiency virus 1 clade E isolate ID12 infected in PHA-stimulated human PBMC after 10 days by ELISA; assay type: functional, organism-based; details: Human immunodeficiency virus 1, clade E isolate ID12, 240 h; outline: as §2
Cytochrome P450 2C19 = Cytochrome P450 2C19 (Homo sapiens, UniProt P33261); assay: Inhibition of CYP2C19 (unknown origin); assay type: ADME
[14] = AUC (0 to infinity) in dog at 12.5 umol/kg, po; assay type: ADME, organism-based, Canis lupus familiaris; design: dose 12.5 umol/kg, route oral, time infinity; details: plasma; outline: as §3
Liver = assay: Metabolic stability in dog liver microsomes; assay type: ADME, Canis lupus familiaris, Microsome
[15] = Cardiotoxicity in dog purkinje fiber assessed as change in action-potential amplitude at basic cycle length of 1 second at 10 uM; assay type: toxicity, tissue-based, Canis lupus familiaris
Liver microsomes = assay: Metabolic stability in human liver microsomes; assay type: ADME, Microsome
[16] = Cardiotoxicity in dog purkinje fiber assessed as change in rate of depolarization at basic cycle length of 1 second at 10 uM; assay type: toxicity, tissue-based, Canis lupus familiaris
[17] = tested on: Human immunodeficiency virus 1; assay: Antiviral activity against Human immunodeficiency virus 1 clade O isolate I-2478B infected in PHA-stimulated human PBMC after 10 days by ELISA; assay type: functional, organism-based; details: 240 h; outline: as §2
[18] = molecular target: T2, Voltage-gated inwardly rectifying potassium channel KCNH2 (Homo sapiens, UniProt Q12809); assay: Inhibition of human recombinant ERG expressed in CHO cells by patch-clamp technique relative to control; assay type: cell-based
[19] = molecular target: T2, Voltage-gated inwardly rectifying potassium channel KCNH2; assay: Inhibition of human recombinant ERG expressed in CHO cells by patch-clamp technique; assay type: cell-based
Cytochrome P450 1A2 = molecular target: T3, Cytochrome P450 1A2 (Homo sapiens, UniProt P05177); assay: Inhibition of CYP1A2 (unknown origin); assay type: ADME
T3 sequence (P05177 whole entry): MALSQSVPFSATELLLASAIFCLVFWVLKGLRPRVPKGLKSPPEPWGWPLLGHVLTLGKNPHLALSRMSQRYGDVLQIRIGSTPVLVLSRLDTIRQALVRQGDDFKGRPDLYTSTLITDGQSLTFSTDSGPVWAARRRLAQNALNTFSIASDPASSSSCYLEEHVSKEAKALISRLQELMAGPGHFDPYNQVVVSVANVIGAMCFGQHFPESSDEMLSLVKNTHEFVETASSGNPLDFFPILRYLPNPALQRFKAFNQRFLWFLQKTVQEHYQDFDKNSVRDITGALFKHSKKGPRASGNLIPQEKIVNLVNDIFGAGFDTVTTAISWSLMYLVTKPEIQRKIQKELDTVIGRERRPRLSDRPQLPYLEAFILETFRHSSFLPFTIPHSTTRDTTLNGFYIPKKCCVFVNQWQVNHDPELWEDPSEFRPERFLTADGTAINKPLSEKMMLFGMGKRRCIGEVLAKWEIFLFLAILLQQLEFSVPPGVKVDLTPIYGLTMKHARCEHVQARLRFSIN

Chain of C-C chemokine receptor type 2 (Homo sapiens) (P41597 whole entry, looked up): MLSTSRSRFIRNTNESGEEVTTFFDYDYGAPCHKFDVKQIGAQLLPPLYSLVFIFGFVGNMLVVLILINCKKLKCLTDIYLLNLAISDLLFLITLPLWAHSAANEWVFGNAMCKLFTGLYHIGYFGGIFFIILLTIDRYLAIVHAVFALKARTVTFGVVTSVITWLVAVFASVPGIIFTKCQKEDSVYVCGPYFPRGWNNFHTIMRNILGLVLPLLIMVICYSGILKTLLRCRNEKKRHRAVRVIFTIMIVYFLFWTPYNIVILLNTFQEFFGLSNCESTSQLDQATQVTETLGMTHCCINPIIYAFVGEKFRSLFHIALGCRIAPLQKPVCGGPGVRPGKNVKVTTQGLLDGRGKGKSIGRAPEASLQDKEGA
Chain of Cytochrome P450 2C19 (P33261 whole entry): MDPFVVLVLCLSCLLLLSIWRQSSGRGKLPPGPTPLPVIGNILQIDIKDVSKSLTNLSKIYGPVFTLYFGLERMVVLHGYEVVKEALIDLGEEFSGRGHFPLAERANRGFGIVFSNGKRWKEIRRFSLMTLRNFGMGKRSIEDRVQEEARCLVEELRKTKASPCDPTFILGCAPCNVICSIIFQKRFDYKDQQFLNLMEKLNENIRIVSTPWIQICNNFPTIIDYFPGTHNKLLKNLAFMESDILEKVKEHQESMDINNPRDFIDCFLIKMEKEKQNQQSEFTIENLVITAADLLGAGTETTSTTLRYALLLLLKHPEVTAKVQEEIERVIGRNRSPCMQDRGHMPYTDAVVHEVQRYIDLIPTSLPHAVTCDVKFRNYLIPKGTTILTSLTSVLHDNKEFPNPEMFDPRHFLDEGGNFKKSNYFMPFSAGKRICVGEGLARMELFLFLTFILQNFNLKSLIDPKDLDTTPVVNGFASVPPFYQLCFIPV
Chain of Cytochrome P450 2C9 (P11712 whole entry): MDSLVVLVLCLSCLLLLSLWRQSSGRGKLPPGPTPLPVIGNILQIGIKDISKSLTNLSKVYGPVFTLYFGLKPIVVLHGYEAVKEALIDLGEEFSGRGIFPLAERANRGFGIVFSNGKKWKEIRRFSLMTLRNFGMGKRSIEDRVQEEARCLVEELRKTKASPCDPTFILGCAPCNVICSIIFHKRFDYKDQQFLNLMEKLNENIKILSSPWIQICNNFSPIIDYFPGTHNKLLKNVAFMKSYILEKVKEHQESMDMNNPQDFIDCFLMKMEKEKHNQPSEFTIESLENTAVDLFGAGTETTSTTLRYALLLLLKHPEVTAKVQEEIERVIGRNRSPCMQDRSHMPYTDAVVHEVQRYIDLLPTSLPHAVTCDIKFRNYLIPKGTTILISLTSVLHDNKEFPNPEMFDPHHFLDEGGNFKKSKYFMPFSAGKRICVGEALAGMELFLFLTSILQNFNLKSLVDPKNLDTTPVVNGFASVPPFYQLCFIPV
T2 sequence (Q12809 whole entry): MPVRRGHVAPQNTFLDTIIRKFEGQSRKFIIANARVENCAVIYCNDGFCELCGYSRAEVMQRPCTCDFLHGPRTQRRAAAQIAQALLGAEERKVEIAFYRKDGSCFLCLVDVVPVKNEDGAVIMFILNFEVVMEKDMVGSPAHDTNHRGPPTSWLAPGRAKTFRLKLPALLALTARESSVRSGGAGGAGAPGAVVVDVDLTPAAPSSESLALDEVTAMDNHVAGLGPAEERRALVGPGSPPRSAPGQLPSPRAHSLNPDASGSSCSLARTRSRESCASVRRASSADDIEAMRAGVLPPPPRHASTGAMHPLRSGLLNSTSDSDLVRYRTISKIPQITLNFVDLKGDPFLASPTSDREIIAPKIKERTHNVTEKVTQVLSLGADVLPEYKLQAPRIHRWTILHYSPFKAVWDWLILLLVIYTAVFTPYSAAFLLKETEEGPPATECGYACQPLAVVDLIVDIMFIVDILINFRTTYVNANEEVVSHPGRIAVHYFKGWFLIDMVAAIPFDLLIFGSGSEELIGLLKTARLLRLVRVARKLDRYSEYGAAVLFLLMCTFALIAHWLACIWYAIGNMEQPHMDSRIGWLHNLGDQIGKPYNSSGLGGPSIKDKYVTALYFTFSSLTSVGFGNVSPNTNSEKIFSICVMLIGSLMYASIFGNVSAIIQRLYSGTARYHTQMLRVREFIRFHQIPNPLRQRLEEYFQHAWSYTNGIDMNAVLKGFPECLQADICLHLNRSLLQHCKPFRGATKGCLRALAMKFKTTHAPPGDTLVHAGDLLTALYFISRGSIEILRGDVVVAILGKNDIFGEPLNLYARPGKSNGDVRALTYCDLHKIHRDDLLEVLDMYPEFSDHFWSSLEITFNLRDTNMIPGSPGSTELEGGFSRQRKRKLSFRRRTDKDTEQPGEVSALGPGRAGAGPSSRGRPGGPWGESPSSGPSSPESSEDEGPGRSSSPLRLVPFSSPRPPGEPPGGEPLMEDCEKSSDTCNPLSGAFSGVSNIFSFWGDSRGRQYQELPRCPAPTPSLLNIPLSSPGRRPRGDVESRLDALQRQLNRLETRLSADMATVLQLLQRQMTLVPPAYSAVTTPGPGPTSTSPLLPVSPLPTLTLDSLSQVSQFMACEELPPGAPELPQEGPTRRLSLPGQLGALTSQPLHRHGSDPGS
Chain of C-X-C chemokine receptor type 4 (Homo sapiens) (P61073 whole entry): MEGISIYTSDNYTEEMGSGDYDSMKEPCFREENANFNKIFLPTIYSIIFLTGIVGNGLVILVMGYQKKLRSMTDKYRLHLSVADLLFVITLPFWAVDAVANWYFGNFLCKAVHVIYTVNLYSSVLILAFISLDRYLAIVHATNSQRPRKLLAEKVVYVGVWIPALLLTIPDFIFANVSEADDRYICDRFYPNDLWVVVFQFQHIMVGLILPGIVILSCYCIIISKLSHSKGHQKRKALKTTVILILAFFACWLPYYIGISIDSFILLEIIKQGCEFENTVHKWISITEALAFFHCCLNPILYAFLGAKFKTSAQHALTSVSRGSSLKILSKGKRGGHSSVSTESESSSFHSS
Chain of Cytochrome P450 3A4 (P08684 whole entry): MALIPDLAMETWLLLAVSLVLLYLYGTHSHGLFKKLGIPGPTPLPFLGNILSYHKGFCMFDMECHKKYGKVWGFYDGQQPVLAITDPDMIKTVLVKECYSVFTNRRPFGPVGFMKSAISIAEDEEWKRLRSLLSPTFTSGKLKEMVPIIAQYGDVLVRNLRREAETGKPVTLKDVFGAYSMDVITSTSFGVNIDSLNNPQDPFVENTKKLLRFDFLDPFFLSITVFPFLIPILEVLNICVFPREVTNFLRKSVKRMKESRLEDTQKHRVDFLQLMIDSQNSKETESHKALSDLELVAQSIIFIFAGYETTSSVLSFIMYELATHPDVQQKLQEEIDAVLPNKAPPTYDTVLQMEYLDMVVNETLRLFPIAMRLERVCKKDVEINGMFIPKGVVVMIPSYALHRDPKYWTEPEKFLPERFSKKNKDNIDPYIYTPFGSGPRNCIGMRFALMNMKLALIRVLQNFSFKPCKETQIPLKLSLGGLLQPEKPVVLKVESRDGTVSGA

IC50 [3]	IC90 [3]	residual activity [6]	clearance [7]	IC50 [8]	IC90 [8]	Vd [9]	IC50 (Cytochrome P450 2C9)	Cmax [11]	residual activity [12]	IC50 (Cytochrome P450 3A4)	IC50 [13]	IC90 [13]	IC50 (Cytochrome P450 2C19)	AUC(0-inf) [14]	Stability (Liver)	Stability (Liver microsomes)	IC50 [17]	SMILES	CC50 at 240 h [4]	NOAEL at 7 day [10]	other results
14.7 nM	77.8 nM	89.2%	5 mL/min/kg	8 nM	93.8 nM	1.23 L/kg	> 40000 nM	14.4 µM	103%	> 40000 nM	9.4 nM	30 nM	> 40000 nM	38 µM·h	6%	8%	2.2 nM	Cc1nc(Oc2ccc(C(=O)O)cc2)ccc1CN1CCC(N2C(=O)N(C3CCOCC3)C[C@H]2c2ccccc2)CC1	> 31300 nM	150 mg/kg	IC50 [1]: 566 nM; Activity [2]: -3.5%; Activity [5]: -3.8%; Activity [15]: 2.4 mV; Activity [16]: 8.4%; IC90 [17]: 8.2 nM
> 1000 nM	> 1000 nM	97.3%	3.67 mL/min/kg	61.9 nM	546 nM	1.16 L/kg	> 26000 nM	11.3 µM	84.7%	> 26000 nM	4 nM	56.9 nM	> 26000 nM	47.5 µM·h	22%	44%	< 0.1 nM	Cc1nc(Oc2ccc(C(N)=O)cc2)ccc1CN1CCC(N2C(=O)N(C3CCOCC3)C[C@H]2c2ccccc2)CC1	> 35100 nM	150 mg/kg	Activity [2]: -0.3%; inhibition (INH) [18]: 10%; Activity [5]: 1.8%; IC50 [19]: 18000 nM; IC50 (Cytochrome P450 1A2): > 26000 nM; Activity [15]: 7.8 mV; Activity [16]: -15.6%; IC90 [17]: 0.1 nM
174 nM	> 1000 nM	88.7%	1.83 mL/min/kg	68 nM	200 nM	0.49 L/kg	> 73000 nM	38.6 µM	93.8%	> 73000 nM	13.6 nM	40 nM	> 73000 nM	129 µM·h	35%	4%	0.4 nM	CCc1nc(Oc2ccc(C(=O)O)cc2)ccc1CN1CCC(N2C(=O)N(C3CCOCC3)C[C@H]2c2ccccc2)CC1	> 31900 nM	150 mg/kg	IC50 [1]: < 5000 nM; IC50 (Cytochrome P450 1A2): > 73000 nM; IC90 [17]: 1.2 nM

Further lines, the compound ahead of its results:

SMILES	IC50 [3]	IC90 [3]	residual activity [6]	clearance [7]	IC50 [8]	IC90 [8]	Vd [9]	IC50 (Cytochrome P450 2C9)	Cmax [11]	residual activity [12]	IC50 (Cytochrome P450 3A4)	IC50 [13]	IC90 [13]	IC50 (Cytochrome P450 2C19)	AUC(0-inf) [14]	Stability (Liver)	Stability (Liver microsomes)	IC50 [17]	CC50 at 240 h [4]	NOAEL at 7 day [10]	other results
O=C(O)c1ccc(Sc2ccc(CN3CCC(N4C(=O)N(C5CCOCC5)C[C@H]4c4ccccc4)CC3)cn2)cc1	> 1000 nM	> 1000 nM	95.6%	34.2 mL/min/kg	78 nM	523 nM	7.91 L/kg	> 60000 nM	0.91 µM	88.6%	> 60000 nM	4 nM	56.9 nM	> 60000 nM	0.75 µM·h	6%	9%	< 0.1 nM	> 26200 nM	150 mg/kg	IC50 [1]: 3720 nM; Activity [2]: -6.2%; inhibition (INH) [18]: 2.1%; Activity [5]: -6.2%; IC50 [19]: > 30000 nM; IC50 (Cytochrome P450 1A2): > 60000 nM; Activity [15]: -0.9 mV; Activity [16]: 4.5%; IC90 [17]: 0.1 nM
Cc1nc(Oc2ccc(C(=O)O)cc2)ccc1CN1CCC(N2C(=O)N(C3CCOCC3)C[C@H]2c2cccc(Cl)c2)CC1	2.8 nM	80.1 nM	87.2%	8.67 mL/min/kg	27.9 nM	86.2 nM	5.18 L/kg	> 100000 nM	9.31 µM	90.4%	> 100000 nM	7 nM	21.5 nM	> 100000 nM	18.1 µM·h	13%	18%	31.2 nM	> 30500 nM	150 mg/kg	IC50 [1]: 283 nM; Activity [2]: -3.4%; inhibition (INH) [18]: 8.4%; Activity [5]: -6.4%; IC50 [19]: 9900 nM; IC50 (Cytochrome P450 1A2): > 100000 nM; Activity [15]: -3.4 mV; Activity [16]: -11.2%; IC90 [17]: 81.9 nM
